Paper PMC11193445 (International Journal of Nanomedicine, 2024)

System: MDA-MB-231 cells
Assay: Dox intracellular localization by confocal microscopy
Assay type: cell-based, human
Settings: free Dox 7.5 µM, NF-Dox 50 µM (7.5 µM of Dox), 1 h, 37 °C
How it was run: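 MDA-MB-231 cells were seeded on coverslips at 5×10^4 cells/well and grown 24 h. They were exposed 1 h at 37 °C, washed twice in PBS, fixed 10 min in ice-cold 4% PFA, and mounted in DAPI-containing antifade. Intrinsic Dox fluorescence (RFP channel) and DAPI nuclei were imaged with a 63× oil objective. Images represent three separate experiments.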

COc1cccc2c1C(=O)c1c(O)c3c(c(O)c1C2=O)C[C@@](O)(C(=O)CO)C[C@@H]3O[C@H]1C[C@H](N)[C@H](O)[C@H](C)O1 [Dox, Doxorubicin]
Dox cellular uptake and localization (confocal, red fluorescence): not significant
